MIC, ED50 and AUC data for seven compounds are collected here from ChEMBL document CHEMBL1126625, “7-Azetidinylquinolones as antibacterial agents. Synthesis and structure-activity relationships” (J Med Chem, 1993).

Converted amounts (≈) assume the structure as drawn.

In series [1] the test system is Enterococcus faecalis. Put plainly: Minimum inhibitory concentration (MIC) preventing growth of Streptococcus faecalis ATCC 10541. The series is classed as functional.
Series [2] concerns Bacillus cereus. Put plainly: Minimum inhibitory concentration (MIC) preventing growth of Bacillus cereus. The series is classed as functional.
Series [3] relates to Escherichia coli. Put plainly: Minimum inhibitory concentration (MIC)preventing growth of Escherichia coli. The series is classed as functional.
Series [4] relates to Bacillus subtilis. Put plainly: Minimum inhibitory concentration (MIC) preventing growth of Bacillus subtilis. The series is classed as functional.
In series [5] the test system is Pseudomonas aeruginosa. Put plainly: Efficacy on systemic infections after oral administration in mice was determined against Pseudomonas aeruginosa HS-116. The series is classed as functional. In a few lines: (§1)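 Mouse protection test using 4 groups of 10 mice. Mice were infected intraperitoneally with a bacterial suspension slightly above LD100. A single oral dose was given immediately after infection, with four doses, one per group, chosen from in vitro activity. Survival was scored after one week, and ED50 (total mg/kg protecting 50% of mice) was interpolated from group survival rates.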

The subject of series [6] is Escherichia coli. Put plainly: Efficacy on systemic infections after oral administration in mice was determined against Escherichia coli HM-42. The series is classed as functional. In a few lines:
as §1

For series [7], the system named is Morganella morganii. Briefly: Minimum inhibitory concentration (MIC) preventing growth of Morganella morganii. The series is classed as functional.
Series [8] deals with Pseudomonas aeruginosa. Put plainly: Minimum inhibitory concentration (MIC)preventing growth of Pseudomonas aeruginosa. The series is classed as functional.
The subject of series [9] is Staphylococcus aureus. Briefly: Minimum inhibitory concentration (MIC) preventing growth of […]. The series is classed as functional.
Series [10] concerns Proteus vulgaris. Put plainly: Minimum inhibitory concentration (MIC) preventing growth of Proteus vulgaris. The series is classed as functional.
Series [11] concerns Staphylococcus aureus. Briefly: Efficacy on systemic infections after oral administration in mice was determined against […] HS-93. The series is classed as functional. In a few lines:
as §1

In series [12] the test system is Enterobacter cloacae. Briefly: Minimum inhibitory concentration (MIC)preventing growth of Enterobacter cloacae. The series is classed as functional.
For series [13], the system named is Klebsiella pneumoniae. Put plainly: Minimum inhibitory concentration (MIC)preventing growth of Klebsiella pneumoniae. The series is classed as functional.
In series [14] the test system is Mus musculus. Put plainly: Blood level after oral administration in mice (50 mg/kg) was determined (area under the concentration-time curve recorded at 0.5, 1, 2, and 4 hour after dosing). The series is classed as ADME, organism-based. Also on record: dose 50 mg/kg, time < 4 hr, route oral. The note with it: in vivo. In short, it runs like this:
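Single oral dose of 50 mg/kg to mice. Blood taken from groups of six mice at 0.5, 1, 2 and 4 h after dosing. Serum levels measured by disk agar diffusion bioassay with Bacillus subtilis ATCC 6633 on Seed Agar, plates incubated 18 h at 37 °C, giving total activity in serum. AUC 0-4 h expressed as μg/mL […].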

Series [15] relates to Staphylococcus epidermidis. Put plainly: Minimum inhibitory concentration (MIC) preventing growth of Staphylococcus epidermidis. The series is classed as functional.

As a reminder, the MIC is the lowest concentration that inhibits growth of the organism. High values mean a less susceptible organism, low ones a more susceptible organism. By ED50 is commonly meant the midpoint of the dose-response relation. A low value points to greater potency. By AUC is commonly meant concentration integrated over time. Regarding `CCNC1CN(c2c(F)cc3c(=O)c(C(=O)O)cn(C4CC4)c3c2F)C1`, the MIC in [1] amounted to 1 µg/mL (≈ 2.75 µM); in series [2], 0.25 µg/mL (≈ 0.688 µM); in [3], 0.06 µg/mL (≈ 0.165 µM); in series [4], 0.06 µg/mL (≈ 0.165 µM); in series [7] it was 0.06 µg/mL (≈ 0.165 µM); in series [8], 2 µg/mL (≈ 5.5 µM). Further, the MIC in [9] came to 0.25 µg/mL (≈ 0.688 µM); in [10], 0.25 µg/mL (≈ 0.688 µM); in [12] it was 0.06 µg/mL (≈ 0.165 µM); in [13], 0.06 µg/mL (≈ 0.165 µM); in [15] it was 0.25 µg/mL (≈ 0.688 µM). The ED50 in [5] turned out to be 89 mg/kg; in series [6], 1.1 mg/kg; in series [11], 16.6 mg/kg. The compound further displayed an AUC in [14] of 38200 ng·h/mL.

On to `NCC1CN(c2cc3c(cc2F)c(=O)c(C(=O)O)cn3C2CC2)C1`, for which the MIC was found to be 0.5 µg/mL (≈ 1.51 µM) in series [1]; 0.25 µg/mL (≈ 0.754 µM) in series [2]; 0.12 µg/mL (≈ 0.362 µM) in series [3]; 0.12 µg/mL (≈ 0.362 µM) in [4]; 0.12 µg/mL (≈ 0.362 µM) in [7]; 1 µg/mL (≈ 3.02 µM) in [8]. In addition, the MIC in series [9] amounted to 0.5 µg/mL (≈ 1.51 µM); in series [10] it was 1 µg/mL (≈ 3.02 µM); in [12], 0.25 µg/mL (≈ 0.754 µM); in [13], 0.12 µg/mL (≈ 0.362 µM); in series [15], 0.25 µg/mL (≈ 0.754 µM). Further, the AUC in series [14] is 0 ng·h/mL.

Turning to `CNC1CN(c2c(F)cc3c(=O)c(C(=O)O)cn(C4CC4)c3c2F)C1`, the MIC amounted to 1 µg/mL (≈ 2.86 µM) in [1]; 0.25 µg/mL (≈ 0.716 µM) in series [2]; 0.03 µg/mL (≈ 0.0859 µM) in series [3]; 0.06 µg/mL (≈ 0.172 µM) in [4]; 0.06 µg/mL (≈ 0.172 µM) in series [7]; 0.5 µg/mL (≈ 1.43 µM) in series [8]. The MIC in series [9] stood at 0.25 µg/mL (≈ 0.716 µM); in [10] it was 0.5 µg/mL (≈ 1.43 µM); in series [12], 0.03 µg/mL (≈ 0.0859 µM); in series [13] it was 0.03 µg/mL (≈ 0.0859 µM); in series [15] it was 0.12 µg/mL (≈ 0.344 µM). In addition, the results for the ED50 in series [5], in series [6] and in series [11] were 28.5 mg/kg, 1.5 mg/kg and 10.6 mg/kg, respectively. Moreover, in [14], the area under the curve (AUC) is 32700 ng·h/mL.

Consider `CC1(N)CN(c2c(F)cc3c(=O)c(C(=O)O)cn(C4CC4)c3c2F)C1`, for which the MIC amounted to 0.5 µg/mL (≈ 1.43 µM) in series [1]; 0.12 µg/mL (≈ 0.344 µM) in series [2]; 0.06 µg/mL (≈ 0.172 µM) in series [3]; 0.03 µg/mL (≈ 0.0859 µM) in [4]; 0.12 µg/mL (≈ 0.344 µM) in [7]; 0.5 µg/mL (≈ 1.43 µM) in series [8]. For the same compound, the minimal inhibitory concentration (MIC) in [9] was determined as 0.12 µg/mL (≈ 0.344 µM); in series [10] it was 0.25 µg/mL (≈ 0.716 µM); in [12], 0.06 µg/mL (≈ 0.172 µM); in series [13], 0.03 µg/mL (≈ 0.0859 µM); in series [15], 0.12 µg/mL (≈ 0.344 µM). In addition, the ED50 in series [5] was 65.7 mg/kg; in [6], 3.1 mg/kg; in series [11], 13 mg/kg. The AUC in series [14] was determined as 20000 ng·h/mL.

For `CNC1(C)CN(c2c(F)cc3c(=O)c(C(=O)O)cn(C4CC4)c3c2F)C1`, the MIC in [1] worked out at 1 µg/mL (≈ 2.75 µM); in series [2], 0.5 µg/mL (≈ 1.38 µM); in series [3] it was 0.12 µg/mL (≈ 0.33 µM); in series [4], 0.12 µg/mL (≈ 0.33 µM); in series [7], 0.12 µg/mL (≈ 0.33 µM); in series [8], 2 µg/mL (≈ 5.5 µM). Further, the MIC in series [9] amounted to 0.5 µg/mL (≈ 1.38 µM); in series [10], 1 µg/mL (≈ 2.75 µM); in series [12], 0.12 µg/mL (≈ 0.33 µM); in series [13], 0.12 µg/mL (≈ 0.33 µM); in series [15] it was 0.5 µg/mL (≈ 1.38 µM). The ED50 was found to be 27.2 mg/kg in series [5], 1.4 mg/kg in series [6] and 15 mg/kg in series [11]. Also, in series [14], the AUC was found to be 15800 ng·h/mL.

For the compound `NCC1CN(c2c(F)cc3c(=O)c(C(=O)O)cn(C4CC4)c3c2F)C1`, the MIC turned out to be 0.12 µg/mL (≈ 0.344 µM) in [1]; 0.12 µg/mL (≈ 0.344 µM) in series [2]; 0.25 µg/mL (≈ 0.716 µM) in series [3]; 0.06 µg/mL (≈ 0.172 µM) in series [4]; 0.25 µg/mL (≈ 0.716 µM) in series [7]; 2 µg/mL (≈ 5.73 µM) in series [8]. Moreover, the MIC in series [9] was found to be 0.12 µg/mL (≈ 0.344 µM); in [10], 1 µg/mL (≈ 2.86 µM); in series [12] it was 0.25 µg/mL (≈ 0.716 µM); in [13], 0.25 µg/mL (≈ 0.716 µM); in series [15], 0.12 µg/mL (≈ 0.344 µM). This compound also gave an AUC in series [14] of 1700 ng·h/mL.

On to `CC1(N)CN(c2cc3c(cc2F)c(=O)c(C(=O)O)cn3C2CC2)C1`, for which the MIC amounted to 0.5 µg/mL (≈ 1.51 µM) in series [1]; 0.12 µg/mL (≈ 0.362 µM) in series [2]; 0.06 µg/mL (≈ 0.181 µM) in series [3]; 0.06 µg/mL (≈ 0.181 µM) in series [4]; 0.06 µg/mL (≈ 0.181 µM) in [7]; 0.5 µg/mL (≈ 1.51 µM) in series [8]. The MIC worked out at 0.12 µg/mL (≈ 0.362 µM) in [9]; 0.06 µg/mL (≈ 0.181 µM) in [10]; 0.12 µg/mL (≈ 0.362 µM) in series [12]; 0.12 µg/mL (≈ 0.362 µM) in series [13]; 0.12 µg/mL (≈ 0.362 µM) in series [15]. For the same compound, the ED50 came to 62.2 mg/kg in series [5], 2.7 mg/kg in series [6] and 36.1 mg/kg in series [11]. The same compound gave an AUC in series [14] of 7000 ng·h/mL.
